According to PubChem BioAssay AID492988 (Johns Hopkins Ion Channel Center, 2010):
Inconclusive results are not listed. Activity calls are given as the source filed them.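 The calls were made as follows: active = duplicate-averaged calcium signal falling below the mean of the agonist-only control wells less 5 SD; inactive = the rest, inconclusive results apart.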

These compounds were tested on Transient receptor potential cation channel subfamily C member 4 (TRPC4beta), mouse (assay: blockers of DAMGO-driven mouse TRPC4 calcium entry – cell-based, HEK293 TRPC4beta/mu-opioid, Fluo-4 calcium flux, single concentration, SAR follow-up (AID 492988)). Settings: DAMGO-evoked Fluo4 calcium flux, at 10 µM, stronger effect = higher value.
Method in brief: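 Material: HEK293 cells stably expressing TRPC4beta plus mu-opioid receptor | Reagent: DAMGO mu-opioid agonist, submaximal dose then ECmax dose | Doses: Single concentration per test compound | Times: Compound 110 s, submaximal DAMGO 110 s | Detection: Fluo4 calcium-sensitive dye fluorescence, calcium flux | Measure: Peak-minus-trough fluorescence over baseline, integrated ratio, mean % inhibition | Replicates: Duplicates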

Row | SMILES | inhibition
1 | Cc1cc(N2CCN(c3ncccn3)CC2)nc2ccccc12 | 6.42% (inactive)
2 | Cc1cc(N2CCC[C@@H]2C)nc2ccccc12 | 90%
3 | Cc1cc(N2CCCCC2)nc2c(C)cccc12 | 46.4%
4 | Cc1cc(N2CC(C)CC(C)C2)nc2ccccc12 (centres undefined) | 32.4% (inactive)
5 | Cc1cc(N2CCCCC2)nc2ccc(F)cc12 | 72.9%
6 | FC(F)(F)c1cc(N2CCCC2)nc2ccccc12 | -10.6% (inactive)
7 | FC(F)(F)c1cc(N2CCCCC2)nc2ccccc12 | 39.7% (inactive)
8 | Cc1cc(N2CCN(c3ccccc3C#N)CC2)nc2ccccc12 | 42% (inactive)
9 | Cc1cc(N2CCCC2)nc2ccc(F)cc12 | 91.3%
10 | Cc1cc(N2CCCCC2)nc2ccccc12 | 90%
11 | Cc1ccnc(N2CCCC2)n1 | 38% (inactive)
12 | CCc1ccc2nc(N3CCCC3)cc(C)c2c1 | 91.5%
13 | Cc1cc(N2CCCC(O)C2)nc2ccccc12 (centres undefined) | 69.3%
14 | Cc1cc(N2CCNCC2)nc2ccccc12 | -292% (inactive)
15 | Cc1cc(N2CCC(N3CCOCC3)CC2)nc2ccccc12 | 11.7% (inactive)
16 | c1ccc(-c2cc(N3CCCC3)nc3ccccc23)cc1 | 79.9%
17 | Cc1cc(N2CCCC2)nc2c(C)cccc12 | 70.1%

Row | SMILES | inhibition
18 | Cc1cc(N2CCOCC2)nc2ccccc12 | 42.6%
19 | Cc1cc(N2CCC(C)CC2)nc2ccccc12 | 91.6%
20 | Cc1ccc2nc(N3CCCC3)cc(C)c2c1 | 93%
21 | Cc1cc(N2CCN(C)CC2)nc2ccccc12 | -157% (inactive)
22 | Cc1cc(N2CCN(CC3CCCO3)CC2)nc2ccccc12 (centres undefined) | -51.3% (inactive)
23 | c1ccc(-c2cc(N3CCCCC3)nc3ccccc23)cc1 | 55.9%
24 | Cc1ccnc(N2CCCC2)c1 | 44.1%
25 | COCCN(C)c1cc(C)c2ccccc2n1 | 24.5% (inactive)
26 | CCN(CC)c1cc(C)c2ccccc2n1 | 61.2%
27 | Cc1cc(N(C)CCN(C)C)nc2ccccc12 | -249% (inactive)
28 | COc1ccccc1N1CCN(c2cc(C)c3ccccc3n2)CC1 | 72.2%
29 | COc1ccc(N2CCN(c3cc(C)c4ccccc4n3)CC2)cc1 | -82.8% (inactive)
30 | Cc1cc(N2CCOc3ccccc32)nc2ccccc12 | 63%
31 | Cc1ccnc(N2CCCCC2)n1 | 38.2% (inactive)
32 | Cc1ccnc(N2CCCCC2)c1 | 50.8%
33 | Cc1cc(N2CCCC2)nc2ccccc12 | 84.9%
34 | Cc1cc(N2CCN(c3ccncc3)CC2)nc2ccccc12 | 29.5% (inactive)
